Tn6 DDE FP: inhibitors of Tn6 peptide binding to human fibrin DD(E); P02675; Fibrin DD(E) TRITC-Tn6 fluorescence polarization displacement; inhibition, % at 8.3 µM; 0.21% of 370,000 active;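 active means inhibition above a per-campaign cutoff: mean of compounds within control limits plus 3 SD, cut at about 15% in these data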;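 further: 0% = median of all compound wells on the plate and 100% = blocking peptide control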
DDE Tn7 FP inh: disrupts Tn7 cyclic peptide binding to fibrin D-Dimer-E complex; P02675; FP displacement of FITC-Tn7 peptide from fibrin DD(E); 0% = median of compound wells per plate; inhibition, % at 8.3 µM; 0.13% of 370,000 active; AID 720508;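 active means inhibition above the mean of compounds falling within the control limits plus 3 SD of them, cut at about 14% in these data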;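 further: 0% = plate median of compound wells and 100% = 10 µM Aha-Tn7 peptide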
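Assay system: human fibrin DD(E) protein / Input: 2 µM fibrin DD(E) / Benchmarks: high control of 10 µM Aha-Tn7 peptide / Measured by: fluorescence polarization of the labelled Tn7 tracer / Medium: Tris buffer with calcium and detergent, pH 7.8 / Timing: 10 min compound pre-incubation, 3 h probe incubation at room temperature / Repeats: one replicate per compound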
ADAM17 inh: inhibits human ADAM17; P78536; recombinant ADAM17, EDANS/DABCYL FRET peptide cleavage; inhibition, % at 6.95 µM; 0.83% of 370,000 active;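 active means inhibition above the mean of compounds lying between control limits plus 3 SD, set per campaign, cut at about 8.5% in these data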;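 further: 0% = DMSO-only wells as the low control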
Target sequence (P78536 215-824 limits assumed): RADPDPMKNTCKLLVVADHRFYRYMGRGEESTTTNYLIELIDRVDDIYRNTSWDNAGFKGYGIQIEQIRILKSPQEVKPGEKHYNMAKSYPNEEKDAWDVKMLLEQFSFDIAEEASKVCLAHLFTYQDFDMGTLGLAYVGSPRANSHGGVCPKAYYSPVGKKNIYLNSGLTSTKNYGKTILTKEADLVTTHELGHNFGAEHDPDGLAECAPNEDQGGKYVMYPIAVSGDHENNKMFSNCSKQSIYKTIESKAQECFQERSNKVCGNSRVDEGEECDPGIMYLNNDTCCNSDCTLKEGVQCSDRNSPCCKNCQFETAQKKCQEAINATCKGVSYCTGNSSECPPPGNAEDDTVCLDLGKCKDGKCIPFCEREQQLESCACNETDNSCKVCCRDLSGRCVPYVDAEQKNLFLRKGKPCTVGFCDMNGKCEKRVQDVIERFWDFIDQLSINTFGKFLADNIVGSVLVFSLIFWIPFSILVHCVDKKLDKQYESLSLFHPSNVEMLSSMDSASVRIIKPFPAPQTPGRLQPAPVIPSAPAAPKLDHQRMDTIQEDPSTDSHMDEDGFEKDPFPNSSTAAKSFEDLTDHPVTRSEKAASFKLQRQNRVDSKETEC
MT1-MMP act inh: inhibitors of human MT1-MMP activation; HT1080 RFP-PRO-GFP cells, GFP/RFP ratio fluorescence, overnight; percent of plate control window, DMSO zero; GFP/RFP ratio change, % at 20 µM; 0.061% of 360,000 active; AID 651647;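 active means GFP/RFP ratio change of at least 30% with cell ATP level not reduced by more than half and red fluorescence within 50% of control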
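Assay system: RFP-PRO-GFP reporter HT1080 cells; read-out basis: GFP/RFP fluorescence ratio; benchmarks: DMSO wells and RFP-L50D-GFP cells; doses: 20 µM single dose, 1% DMSO; schedule: overnight cell settling, then overnight compound exposure, 37 °C, 5% CO2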
ADAM10 inh: inhibitors of human ADAM10; recombinant ADAM10, EDANS/DABCYL FRET peptide cleavage, 3 h; inhibition, % at 7 µM; AID 720582; 0.62% of 370,000 active;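 active means inhibition above a per-campaign cutoff equal to the mean of compounds falling between control-based bounds plus 3 SD, cut at about 20% in these data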;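 further: 0% = DMSO wells while the 100% control is not disclosed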
ADAM10 confirm: confirmation of inhibitors of human ADAM10; shares compounds with ADAM10 inh; ADAM10 QFRET peptide cleavage, EDANS fluorescence; inhibition, % at 6.95 µM; 1% of 2,100 active;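 active means inhibition above about 20% chosen separately for each screening run, limit read from the data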;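 further: 0% = DMSO wells and 100% = marimastat wells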
ADAM17 ctr: ADAM17 inhibition, counter-screen for ADAM10 exosite hits. inhibition, % at 6.95 µM. shares compounds with ADAM10 inh. ADAM17 QFRET peptide cleavage, EDANS fluorescence. 0.5% of 2,100 active;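 active means mean triplicate inhibition above the solvent-only control wells' mean plus 3 SD, cut at about 12% in these data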;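 further: 0% = DMSO wells and 100% = marimastat wells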
ADAM10 ctr: counter-screen for ADAM17 exosite inhibitors: inhibitors of human ADAM10; inhibition, % at 6.95 µM; shares compounds with ADAM17 inh; 47% of 2,900 active; recombinant ADAM10, EDANS/DABCYL FRET peptide cleavage, 3 h;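 active means mean inhibition over the triplicate runs exceeds the activity threshold set in the earlier primary screen, cut at about 20% in these data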;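 further: 0% = DMSO wells and 100% = marimastat wells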
ADAM17 confirm: confirmation of inhibitors of human ADAM17; shares compounds with ADAM17 inh; recombinant ADAM17, EDANS/DABCYL QFRET peptide cleavage; inhibition, % at 6.95 µM; 65% of 2,900 active; AID 743257;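 active means mean inhibition across replicates above the hit cutoff set in the primary screen, cut at about 8.5% in these data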;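 further: 0% = DMSO wells and 100% = marimastat wells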
An asterisk follows results filed as active; · = no result shown. An excerpt weighted towards active compounds, which were near 1.6% of everything screened.

SMILES	Tn6 DDE FP	DDE Tn7 FP inh	ADAM17 inh	MT1-MMP act inh	ADAM10 inh	ADAM10 confirm	ADAM17 ctr	ADAM10 ctr	ADAM17 confirm
CCC(C(=O)Nc1cccc(S(=O)(=O)N(C)c2ccccc2)c1)c1ccccc1 (configuration not stated)	-7.7	-4.3	9.3*	-1.5	17.6	·	·	17.1	8.7*
NC(=O)COC(=O)c1ccc(Cl)c(S(=O)(=O)N(Cc2ccccc2)c2ccc(Cl)cc2)c1	-2.7	2.3	10.3*	0.2	25.9*	7.8	2.1	24.3*	13.6*
CC(C)c1ccc(S(=O)(=O)Nc2ccc(SC(F)F)cc2)cc1	-5.9	-8.4	19.4*	2.4	41.0*	9.3	2.5	25.5*	15.3*
Cc1ccccc1NC(C)C(=O)N/N=C/c1ccccc1OCc1cccc(Br)c1 (configuration not stated)	1.0	4.3	9.7*	-5.8	23.8*	16.6	5.8	16.4	13.9*
Cc1ccc(-n2nnnc2SCC(=O)NNC(=O)c2ccco2)cc1C	4.1	1.5	0.6	0.2	4.8	·	·	·	·
COc1cc(CNCCCN2CCOCC2)ccc1OCC(=O)Nc1cccc(C(F)(F)F)c1	2.1	-0.1	5.3	8.7	10.5	·	·	·	·
Nc1ccc2nc3c(=O)n(CCc4ccccc4)c(=O)[nH]c3nc2c1	-0.5	8.2	-1.8	-142.5	-6.2	·	·	·	·
CC(=O)O[C@@H]1CCC[C@@]2(C(=O)N(Cc3ccccc3)c3ccc(-c4c(C)noc4C)cc32)[C@H]1NC(=O)CCc1ccccc1	-0.9	-2.5	10.3*	·	23.2*	8.6	1.9	19.0	10.6*
COC(=O)[C@]12C[C@H](CC(=O)NCc3cccc(C(F)(F)F)c3)C(=O)N(Cc3ccco3)C1=C[C@H](C(C)(C)C)O[C@@H]2C	3.7	-2.2	10.0*	·	21.9*	5.9	1.0	41.6*	20.9*
CC(C)(C)OC(=O)NCCCC[C@H](NC(=O)c1nc[nH]c1C(=O)NCc1ccc(CNC(=O)OC(C)(C)C)cc1)C(=O)OC(C)(C)C	-0.4	-8.6	13.0*	3.4	20.5*	8.8	3.1	29.2*	14.8*
Cc1cc(=O)[nH]c(SCC(=O)Nc2ccc(Cl)cc2)n1	0.2	0.9	-1.6	·	-11.5	·	·	·	·
O=C(CNc1cc(S(=O)(=O)N2CCCC2)ccc1OCC(F)(F)F)Nc1cccc(C(F)(F)F)c1	-6.8	-7.0	10.7*	-0.4	26.0*	2.6	0.5	40.6*	17.4*
COC(=O)[C@@]12C[C@@H](CC(=O)NCCCCc3ccccc3)C(=O)N(Cc3ccc4c(c3)OCO4)C1=CCC(C)(C)C2	0.8	-3.6	16.7*	-9.5	27.3*	5.3	2.5	28.5*	15.0*
Cc1cc(Cl)ccc1OC(C)C(=O)N1CCCN(C(=O)C(C)Oc2ccc(Cl)cc2C)CC1 (configuration not stated)	-14.7	1.1	15.1*	-13.2	25.5*	4.5	1.4	28.6*	17.5*
CCC(CC)C1C(C#N)=C(N)SC(N)=C1C#N	2.8	6.1	-1.6	-11.2	-3.8	·	·	·	·
CCc1csc(N2[C@H](CN(CCOC)S(=O)(=O)c3ccccc3[N+](=O)[O-])[C@H](c3ccccc3)[C@@H]2CO)n1	1.4	-2.8	1.6	·	3.5	·	·	·	·
Clc1ccc(OCCOc2ccc(Br)nc2Br)c(Cl)c1	-2.4	0.0	0.4	·	2.8	·	·	·	·
COc1ccccc1N(CC(=O)Nc1cccc(C(F)(F)F)c1)S(C)(=O)=O	0.8	-1.3	-1.1	-1.7	2.8	·	·	·	·
CCCCNc1cccc2c1S(=O)(=O)N[C@H](C)CO2	-0.2	4.2	-2.3	·	-10.2	·	·	·	·
Cc1c(C(=O)NCc2ccccc2)oc2ccc(S(=O)(=O)N3CCC4(CC3)OCCO4)cc12	-1.1	2.0	9.6*	5.2	12.1	·	·	4.0	6.5
COc1cc(OC)cc(-c2c(-c3ccc(F)cc3)c3cc(-c4ccc(SC)cc4)ccc3n2C)c1	0.9	-1.9	0.8	-4.2	-2.0	·	·	·	·
C[C@@H](NC(=O)c1nc[nH]c1C(=O)NCc1ccc(CNC(=O)OC(C)(C)C)cc1)c1ccccc1	-10.3	5.1	17.3*	0.9	45.0*	3.8	0.9	21.6*	15.9*
CCN1C(=O)[C@H]2[C@@H](c3ccc(C)cc3)N3C(=O)N(c4ccc(C)cc4)C(=O)[C@@]3(C)[C@H]2C1=O	6.2	-4.9	-4.6	-3.0	5.2	·	·	·	·
O=C1CC(N(CCc2ccccc2)C(=S)Nc2ccccc2)C(=O)N1c1ccc(Br)cc1 (configuration not stated)	-1.1	-8.4	17.3*	-20.2	34.6*	8.3	3.8	45.6*	21.9*
COc1ccc([C@H]2C[C@H](n3cc(COC(=O)c4ccccc4)nn3)[C@@H](O)CN2Cc2cccs2)cc1	-6.8	-2.9	12.1*	-1.6	10.8	·	·	31.6*	14.1*
C=CCNC(=O)COC(=O)c1ccc(Cl)c(S(=O)(=O)N(Cc2ccccc2)c2ccccc2)c1	-1.1	-9.1	11.6*	4.2	21.9*	2.4	1.7	29.4*	19.9*
CC(=O)c1cccc(NC(=O)C(OC(=O)c2cccc(S(=O)(=O)N(C)c3ccccc3)c2)c2ccccc2)c1 (configuration not stated)	-9.2	-2.5	9.1*	-4.4	14.9	·	·	24.4*	11.6*
CCSC1=C(C#N)C(c2ccccc2Cl)C(C(=O)c2cccs2)C(O)(C(F)(F)F)N1 (configuration not stated)	-4.6	-17.2	3.9	6.1	5.8	·	·	·	·
COC(=O)C1CN(Cc2cn(Cc3ccc(C)cc3)nn2)CCS(=O)(=O)N1Cc1ccccc1 (configuration not stated)	-2.0	-7.3	3.1	·	5.4	·	·	·	·
Cc1ccc(OC(C)C(=O)Nc2ccc(C)c(S(=O)(=O)Nc3ccc(C)cc3C)c2)cc1 (configuration not stated)	-6.8	-3.7	12.3*	-14.3	23.8*	10.1	2.9	28.4*	14.8*
